Measurements from ChEMBL document CHEMBL3124905, “Isothiocoumarin-3-carboxylic acid derivatives: synthesis, anticancer and antitrypanosomal activity evaluation” (Eur J Med Chem, 2014).

What was measured:
CCRF-CEM = test: Growth inhibition of human CCRF-CEM cells at 10 uM after 48 hrs by SRB assay; assay type: functional; conditions: read-out: GI
Summary of the method: (§1)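 NCI one-dose screen across roughly 60 human tumour cell lines. Cells were preincubated 24–48 h, then treated with a single 10−5 M concentration for 48 h. Growth was read with the SRB protein-binding dye and reported as percent growth versus untreated controls. Negative values indicate cell kill.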

[1] = Growth inhibition of human […] cells at 10 uM after 48 hrs by SRB assay; assay type: functional; conditions: read-out: GI; summary of the method: as §1
[2] = Growth inhibition of human UO31 cells at 10 uM after 48 hrs by SRB assay; values are per cent of control; conditions: UO-31, 48 h
[3] = Growth inhibition of human Hs 578T cells after 48 hrs by SRB assay; assay type: functional
Summary of the method: (§2)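 NCI five-dose assay against the ~60-cell-line panel (nine cancer types). Tenfold dilutions from 10−4 to 10−8 M were used with continuous 48-h exposure and SRB absorbance readout. Percent growth was computed from time-zero, control and treated absorbances. GI50 is the concentration giving 50% lower net protein increase than controls. Values not reached are reported as beyond the tested range.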

SNB-75 [4] = test: Growth inhibition of human SNB75 cells after 48 hrs by SRB assay; assay type: functional; conditions: SNB-75, 48 h; summary of the method: as §2
SR = test: Growth inhibition of human SR cells after 48 hrs by SRB assay; assay type: functional
Summary of the method: (§3)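 NCI ~60-cell-line five-dose screen. Cells were preincubated 24-48 h, then given compound at 10-fold dilutions from 10^-4 to 10^-8 M with 48 h continuous exposure. SRB protein stain was read by absorbance at time zero, in untreated control and with drug. GI50 was derived from [(Ti-Tz)/(C-Tz)]x100=50, TGI from Ti=Tz, and LC50 from [(Ti-Tz)/Tz]x100=-50.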

CAKI-1 [5] = test: Growth inhibition of human CAKI-1 cells after 48 hrs by SRB assay; assay type: functional; conditions: CAKI-1, 48 h; summary of the method: as §2
[6] = Growth inhibition of human OVCAR4 cells after 48 hrs by SRB assay; assay type: functional; conditions: OVCAR-4, 48 h; summary of the method: as §2
A549 = test: Growth inhibition of human A549/ATCC cells at 10 uM after 48 hrs by SRB assay; values are per cent of control; conditions: A549, 48 h
SNB-75 [7] = test: Growth inhibition of human SNB75 cells at 10 uM after 48 hrs by SRB assay; values are per cent of control; conditions: SNB-75, 48 h
[8] = tested on: Trypanosoma brucei brucei; test: Antitrypanosomal activity against bloodstream form of Trypanosoma brucei brucei strain 90-13 assessed as inhibition of parasite growth at 10 ug/ml after 72 hrs by resazurin reduction test; assay type: functional; conditions: strain 90-13, 72 h
Summary of the method: (§4)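 Trypanosoma brucei brucei 90-13 bloodstream forms, grown in HMI9 with 10% FCS at 37 °C under 5% CO2. Log-phase parasites were seeded at 10^5 cells/mL with or without inhibitor, with stocks prepared in DMSO. After 72 h, resazurin was added and fluorescence was read at 530/590 nm after a further 4 h. Percent growth inhibition was calculated versus drug-free parasites, with DMSO as control.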

[9] = Growth inhibition of human HOP92 cells after 48 hrs by SRB assay; assay type: functional; conditions: HOP-92, 48 h; summary of the method: as §2
OVCAR-3 [10] = test: Growth inhibition of human OVCAR3 cells after 48 hrs by SRB assay; assay type: functional; conditions: OVCAR-3, 48 h; summary of the method: as §2
[11] = Acute toxicity in ip dosed white mouse; assay type: organism-based; conditions: in vivo
Summary of the method: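 White male mice, 23-25 g, dosed intraperitoneally with compound dissolved in 0.9% NaCl saline plus 1-2 drops Polysorbate 80 (Tween-80). Solutions prepared immediately before use. Doses ranged 100-1000 mg/kg, testing 4 or 5 doses with 6 animals per dose. LD50 derived by the Litchfield-Wilcoxon method.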

CAKI-1 [12] = test: Growth inhibition of human CAKI-1 cells at 10 uM after 48 hrs by SRB assay; values are per cent of control; conditions: CAKI-1, 48 h
NCI-H322M = test: Growth inhibition of human NCI-H322M cells after 48 hrs by SRB assay; assay type: functional; summary of the method: as §2
[13] = Growth inhibition of human UO31 cells after 48 hrs by SRB assay; assay type: functional; conditions: UO-31, 48 h; summary of the method: as §3
Malme-3M = test: Growth inhibition of human MALME-3M cells after 48 hrs by SRB assay; assay type: functional; summary of the method: as §2
[14] = Growth inhibition of human SF539 cells after 48 hrs by SRB assay; assay type: functional; conditions: SF-539, 48 h; summary of the method: as §2
TK-10 = test: Growth inhibition of human TK10 cells after 48 hrs by SRB assay; assay type: functional; conditions: TK-10, 48 h; summary of the method: as §3
[15] = tested on: Trypanosoma brucei brucei; test: Antitrypanosomal activity against bloodstream form of Trypanosoma brucei brucei strain 90-13 assessed as inhibition of parasite growth at 1 ug/ml after 72 hrs by resazurin reduction test; assay type: functional; conditions: strain 90-13, 72 h; summary of the method: as §4
[16] = Growth inhibition of human SF539 cells at 10 uM after 48 hrs by SRB assay; values are per cent of control; conditions: SF-539, 48 h
U-251 = test: Growth inhibition of human U251 cells after 48 hrs by SRB assay; assay type: functional; conditions: U-251, 48 h; summary of the method: as §3
OVCAR-3 [17] = test: Growth inhibition of human OVCAR3 cells at 10 uM after 48 hrs by SRB assay; values are per cent of control; conditions: OVCAR-3, 48 h
ACHN = test: Growth inhibition of human ACHN cells after 48 hrs by SRB assay; assay type: functional; summary of the method: as §2

Q: Which results are given for `O=C(Nc1ccc(O)cc1)c1cc2ccccc2c(=O)s1`?
A: inhibition of growth at 10 µM (CCRF-CEM): -28%; inhibition of growth at 10 µM [1]: -11%; growth percent at 10 µM [2]: -62.1%

Q: Which results are given for `COc1ccc2cc(C(=O)Nc3nc(-c4ccccc4)cs3)sc(=O)c2c1OC`?
A: GI50 [3]: 2630 nM; TGI ([3]; read-out: pTGI (converted)): 4370 nM; GI50 (SNB-75 [4]): 1580 nM; TGI (SNB-75 [4]; read-out: pTGI (converted)): 3550 nM; GI50 (SR): 2750 nM; TGI (SR; read-out: pTGI (converted)): > 100000 nM; GI50 (CAKI-1 [5]): 240 nM; TGI (CAKI-1 [5]; read-out: pTGI (converted)): 1780 nM; GI50 [6]: 1860 nM; growth percent at 10 µM (A549): -50.8%; growth percent at 10 µM (SNB-75 [7]): -43.8%; growth percent at 10 µM [2]: -65.5%; inhibition at 10 µg/mL [8]: 11.3%; GI50 [9]: 1290 nM; TGI ([9]; read-out: pTGI (converted)): 3160 nM; GI50 (OVCAR-3 [10]): 1910 nM; TGI (OVCAR-3 [10]; read-out: pTGI (converted)): 3720 nM; LD50 [11]: 515 mg/kg; growth percent at 10 µM (CAKI-1 [12]): -70.8%; GI50 (NCI-H322M; read-out: GI50): 1280 nM; GI50 (NCI-H322M; read-out: pGI50 (converted)): 1290 nM; TGI (NCI-H322M; read-out: pTGI (converted)): 5620 nM; GI50 [13]: 1950 nM; TGI ([13]; read-out: pTGI (converted)): 3090 nM; GI50 (Malme-3M): 1950 nM; TGI (Malme-3M; read-out: pTGI (converted)): 8320 nM; GI50 [14]: 1780 nM; TGI ([14]; read-out: pTGI (converted)): 3630 nM; GI50 (TK-10): 2090 nM; TGI (TK-10; read-out: pTGI (converted)): 3800 nM; inhibition at 1 µg/mL [15]: 28.6%; growth percent at 10 µM [16]: -48%; GI50 (U-251): 2000 nM; TGI (U-251; read-out: pTGI (converted)): 4470 nM; growth percent at 10 µM (OVCAR-3 [17]): -67%; GI50 (ACHN): 2040 nM; TGI (ACHN; read-out: pTGI (converted)): > 100000 nM
